The nature of series [1]: folding enthalpy; higher = less favourable; fluorescence melt of hairpins on a sequencing array, two-state fit. Conditions: sodium 0.088 M. The method in brief: (§1)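 In 50 mM Na-HEPES pH 8.0 containing 25 mM NaCl, hairpins from the library on a sequenced MiSeq flow cell were imaged for Cy3 fluorescence at 2.5 °C steps up to 60 °C, with Cy3 and quencher oligos annealed. After normalisation to pre-quench Cy3 and to control constructs, two-state fits with bootstrapping gave melting temperature and folding enthalpy. Four replicates were combined by inverse-variance weighting, and fitted temperatures were shifted up by 9.35 °C to match UV melts.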

Series [2] is described as follows: melting temperature; fluorescence melt of hairpins on a sequencing array, two-state fit, raised by 9.35 °C to match UV melts. As to conditions: sodium 0.088 M. The method in brief:
as §1

With GTGAACGAAAGTTACAC ((((((....))).))), the folding enthalpy in series [1] is -17.7 kcal/mol. Besides, the Tm in series [2] came to 38.8 °C.
GATCCCATCCGGGATC ((((((....)))))): the folding enthalpy in series [1] was -36.8 kcal/mol. The Tm in series [2] is 64.2 °C.
Taken in the same sequence, the figures for GAATCCCGAAAGGGCTTC (((.(((....))).))) were -19.1 kcal/mol and 41.9 °C.
GTCTTCCGAAAGGATGAC (((.(((....))).))): the folding enthalpy in series [1] was -42.4 kcal/mol. Also, the Tm in series [2] was determined as 53.1 °C.
Take GTTCCCGAAAGGGGTAAC ((((((....)))..))): the folding enthalpy in series [1] was -12.2 kcal/mol. In addition, the Tm in series [2] was determined as 29.8 °C.
Taken in the same sequence, the figures for CACGAGAAATCGTG (((((....))))) were -23.5 kcal/mol and 50.6 °C.
Take GGTCGCGAAAGCGATACC ((((((....)))..))): the folding enthalpy in series [1] was -11.3 kcal/mol. For the same sequence, the Tm in series [2] amounted to 47.7 °C.
On to GAGCCCCGAAAGGGTCTC (((.(((....))).))), for which the folding enthalpy in series [1] was -32.9 kcal/mol. Moreover, the Tm in series [2] was determined as 57.1 °C.
The matching figures for GTGTACGAAAGTATCAC ((((((....))).))): -22.8 kcal/mol and 43.6 °C.
Taken in the same sequence, the figures for GATCCTAATAGGATC ((((((...)))))) were -27.7 kcal/mol and 51.9 °C.
In the case of GTGCCCGAAAGGGGACAC ((((((....)))..))), the folding enthalpy in series [1] was -12.2 kcal/mol. Further, the Tm in series [2] was 67 °C.
For the sequence GGGGCCGGAAACGGCCTC (.(((((....))))).), the folding enthalpy in series [1] was -10.4 kcal/mol. Besides, the Tm in series [2] stood at 69.2 °C.
On to CGCGGATTGCTCCGCG ((((((....)))))), for which the folding enthalpy in series [1] is -48.8 kcal/mol. In addition, the Tm in series [2] is 64.9 °C.
Taken in the same sequence, the figures for GACTACGGAAACGTAGCC (.(((((....))))).) were -14.1 kcal/mol and 44.5 °C.
The matching figures for GTCCACGAAAGTGCGGAC ((((((....)))..))): -17.4 kcal/mol and 45 °C.
Take GGGGTAGGAAACTACCCC (((((((....))))))): the folding enthalpy in series [1] is -25.7 kcal/mol. Besides, in series [2], the Tm is 67.2 °C.
The matching figures for GCTATGCGAAAGCACGGC ((..(((....)))..)): -17.7 kcal/mol and 41.4 °C.
Taken in the same sequence, the figures for GATCGTCACGACGATC ((((((....)))))) were -43.1 kcal/mol and 57.8 °C.
Taken in the same sequence, the figures for GTGGTCGGAAACGATCAC (((.(((....))).))) were -44.6 kcal/mol and 55.7 °C.
For the sequence GCGGCTACCGC ((((...)))), the folding enthalpy in series [1] was -21 kcal/mol. In series [2], the Tm is 57.7 °C.
Taken in the same sequence, the figures for GGTTATGGAAACACAACC ((((.((....)).)))) were -24.6 kcal/mol and 33.8 °C.
Consider AGTCTGAAAAGACT (((((....))))), for which the folding enthalpy in series [1] was -19.6 kcal/mol. Besides, the Tm in series [2] worked out at 47 °C.
Consider GATCGGCCAACCGATC ((((((....)))))), for which the folding enthalpy in series [1] was -38.4 kcal/mol. In addition, in series [2], the Tm was determined as 55.8 °C.
The matching figures for GACGAGGGAAACTTCGTC (((((.(....).))))): -40.8 kcal/mol and 49 °C.
Taken in the same sequence, the figures for GTACCCTCGAAAGAGTAC (((..(((....)))))) were -10.6 kcal/mol and 25.2 °C.
Taken in the same sequence, the figures for GATCAGATTCTGATC ((((((...)))))) were -29.7 kcal/mol and 48.5 °C.
Turning to GATCGGATGCCGATC ((((((...)))))), in series [1], the folding enthalpy was -19 kcal/mol. Also, in series [2], the Tm amounted to 63 °C.
With GTTGGCGGAAACGTCAGC (.((.((....)).)).), the folding enthalpy in series [1] is -21.6 kcal/mol. In addition, the Tm in series [2] is 42.3 °C.
Taken in the same sequence, the figures for GTTGAAGGAAACTTCAGC (.(((((....))))).) were -23 kcal/mol and 41.4 °C.
The matching figures for GTGTCAGGAAACTGACGC (.(((((....))))).): -40.5 kcal/mol and 55.4 °C.
As to GGAGCTCGAAAGAGATCC (((.(((....))).))), in series [1], the folding enthalpy was -44 kcal/mol. The Tm in series [2] stood at 64 °C.
Taken in the same sequence, the figures for CGACTCGGAAACGATCG (((.(((....)))))) were -31.8 kcal/mol and 40.5 °C.
Taken in the same sequence, the figures for GTTTCCGAAAGGAAAC ((((((....)))))) were -41.3 kcal/mol and 67.8 °C.
GGCAAGCGAAAGCTCGCC (((.(((....))).))): the folding enthalpy in series [1] was -22.9 kcal/mol. Besides, the Tm in series [2] was found to be 59.7 °C.
Taken in the same sequence, the figures for GTTGGTGGAAACACCGAC ((.((((....)))).)) were -39 kcal/mol and 53.4 °C.
GAATGAGGAAACTTATTC ((((.((....)).)))): the folding enthalpy in series [1] was -20.4 kcal/mol. In addition, the Tm in series [2] stood at 29.6 °C.
The matching figures for GCTACGCGAAAGCCCAGC (((..((....))..))): -6.89 kcal/mol and 33.3 °C.
The matching figures for GAATTCGCGAAAGCGTTC (((..(((....)))))): -6.23 kcal/mol and 19.9 °C.
The matching figures for GATGACGAAAGTCGTATC ((((((....)))..))): -12.1 kcal/mol and 36 °C.
With GGGGCCGCGAAAGCGCCC (((..(((....)))))), the folding enthalpy in series [1] was -11 kcal/mol. For the same sequence, the Tm in series [2] worked out at 66 °C.
On to CGACCGGAAACGGCGTCG ((((((....)))..))), for which, in series [1], the folding enthalpy is -18.1 kcal/mol. The Tm in series [2] turned out to be 50.2 °C.
The matching figures for GATCCATTCTTGGATC ((((((....)))))): -42.1 kcal/mol and 54 °C.
Taken in the same sequence, the figures for GATCGTTTATACGATC ((((((....)))))) were -38.7 kcal/mol and 57.5 °C.
Taken in the same sequence, the figures for GCGGAACGAAAGTTGCGC (((.(((....))).))) were -35.6 kcal/mol and 67.9 °C.
For GCGTCGTCACGC ((((....)))), the folding enthalpy in series [1] is -22.4 kcal/mol. Also, the Tm in series [2] was determined as 51.8 °C.
Taken in the same sequence, the figures for GCGGAGGGCCGC ((((....)))) were -15.4 kcal/mol and 53.9 °C.
Taken in the same sequence, the figures for GTGCAGGGAAACCCACAC (((..((....))..))) were -19.2 kcal/mol and 32.4 °C.
The matching figures for GTAGAAGGAAACTTCTAC (((((((....))))))): -40 kcal/mol and 51.4 °C.
With GATCATTGGAATGATC ((((((....)))))), in series [1], the folding enthalpy was -36.1 kcal/mol. Moreover, the Tm in series [2] came to 46.5 °C.
GGTTCTTCGAAAGAAACC (((..(((....)))))): in series [1], the folding enthalpy was -13.4 kcal/mol. The Tm in series [2] came to 29.1 °C.
With GGCCTATCGAAAGATGCC (((..(((....)))))), the folding enthalpy in series [1] was -22.8 kcal/mol. Besides, in series [2], the Tm came to 36.1 °C.
Consider GTATCCGGAAACGGACAC ((.((((....)))).)), for which, in series [1], the folding enthalpy was -19.8 kcal/mol. Further, the Tm in series [2] was determined as 39 °C.
The matching figures for GCATGCGGAAACACATGC (((((.(....).))))): -42 kcal/mol and 49.7 °C.
On to GTCGTAGGAAACTGCGAC ((((.((....)).)))), for which the folding enthalpy in series [1] was -55.2 kcal/mol. Further, the Tm in series [2] was 53.5 °C.
The matching figures for GATCCCACAGGGGATC ((((((....)))))): -33.4 kcal/mol and 61.8 °C.
Taken in the same sequence, the figures for GCGGCCGCCGC ((((...)))) were -19.9 kcal/mol and 55.1 °C.
Turning to GTTTCCGAAAGGAAAAC ((((((....))).))), the folding enthalpy in series [1] is -16.1 kcal/mol. Further, the Tm in series [2] was 45.1 °C.
Taken in the same sequence, the figures for GCATAAGGAAACTTATGC (((((((....))))))) were -39.1 kcal/mol and 54.7 °C.
Taken in the same sequence, the figures for GTTTTCGGAAACGAAAGC (.(((((....))))).) were -25.9 kcal/mol and 44.4 °C.
In the case of GCACGCGAAAGCGGCTGC ((((((....)))..))), the folding enthalpy in series [1] is -14.7 kcal/mol. Also, the Tm in series [2] was found to be 65.4 °C.
In the case of GCAGGCGAAAGCCTCTGC ((((((....)))..))), the folding enthalpy in series [1] was -12 kcal/mol. In addition, in series [2], the Tm is 46.7 °C.
The matching figures for GCGAGCAGTCGC ((((....)))): -26.2 kcal/mol and 52.6 °C.
Taken in the same sequence, the figures for GCCTGCGAAAGCAGTGGC ((((((....)))..))) were -14.8 kcal/mol and 57.1 °C.
The matching figures for GGGGCTGGAAACGGCTCC ((.((.(....).)).)): -38.7 kcal/mol and 48.6 °C.
With GCTTCAGGAAACTGAGGC ((.((((....)))).)), the folding enthalpy in series [1] was -37.3 kcal/mol. In addition, the Tm in series [2] worked out at 47.7 °C.
The matching figures for GGACATGGAAACGTGTCC (((((.(....).))))): -45.1 kcal/mol and 52.6 °C.
The matching figures for GGGCTCGAAAGAGTTCCC ((((((....)))..))): -21 kcal/mol and 43.5 °C.
The matching figures for GCGGGCCTCCGC ((((....)))): -22.5 kcal/mol and 64 °C.
GCAACGCGAAAGCTTTGC ((((.((....)).)))): in series [1], the folding enthalpy was -27.4 kcal/mol. In addition, the Tm in series [2] was 55.5 °C.
The matching figures for GTACACGGAAACGTGCAC ((.((((....)))).)): -17.9 kcal/mol and 46.8 °C.
Taken in the same sequence, the figures for GTCCACGAAAGTGCAGAC ((((((....)))..))) were -16.5 kcal/mol and 36.2 °C.
GGATTGCGAAAGCAGTCC (((.(((....))).))): the folding enthalpy in series [1] is -38.5 kcal/mol. Moreover, the Tm in series [2] came out at 60.2 °C.
The matching figures for GATCCTAGAAGGATC ((((((...)))))): -40.9 kcal/mol and 53.4 °C.
The matching figures for GCCATGACGAAAGTCGGC (((..(((....)))))): -20 kcal/mol and 51 °C.

For the origin of these results see the array DNA melting data of Ke et al. (doi:10.1101/2024.01.08.574731).
